Measured values from ChEMBL document CHEMBL4004850, “Rational design of reversible inhibitors for trehalose 6-phosphate phosphatases” (Eur J Med Chem, 2017).

What was measured:
[1] = system: Salmonella enterica subsp. enterica serovar Typhimurium; assay: Inhibition of Salmonella typhimurium T6PP using T6P as substrate assessed as fraction of enzyme unbound with compound by measuring ratio of initial velocities of T6P substrate hydrolysis in presence and absence of compound at 1 mM after 5 mins by BioMol green dye based HTS assay
Procedure, shortened: (§1)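 Freshly purified St-T6PP or Sb-T6PP (5–25 nM) in 50 mM Hepes pH 7.5, 25 mM NaCl, 2 mM MgCl₂, 5% glycerol at 25 °C. T6P at half saturation (Km) for each enzyme. Hydrolysis rate was compared with and without 1 mM inhibitor; phosphate read at 625 nm after 30 min incubation. The ratio VI/V gives the fraction of enzyme not inhibitor-bound.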

[2] = molecular target: T1, Trehalose-phosphatase (Brugia malayi) (UniProt A8NS89); assay: Inhibition of Brugia malayi T6PP using T6P as substrate assessed as fraction of enzyme unbound with compound by measuring ratio of initial velocities of T6P substrate hydrolysis in presence and absence of compound at 1 mM […] by BioMol green dye based HTS assay
T1 sequence (whole entry): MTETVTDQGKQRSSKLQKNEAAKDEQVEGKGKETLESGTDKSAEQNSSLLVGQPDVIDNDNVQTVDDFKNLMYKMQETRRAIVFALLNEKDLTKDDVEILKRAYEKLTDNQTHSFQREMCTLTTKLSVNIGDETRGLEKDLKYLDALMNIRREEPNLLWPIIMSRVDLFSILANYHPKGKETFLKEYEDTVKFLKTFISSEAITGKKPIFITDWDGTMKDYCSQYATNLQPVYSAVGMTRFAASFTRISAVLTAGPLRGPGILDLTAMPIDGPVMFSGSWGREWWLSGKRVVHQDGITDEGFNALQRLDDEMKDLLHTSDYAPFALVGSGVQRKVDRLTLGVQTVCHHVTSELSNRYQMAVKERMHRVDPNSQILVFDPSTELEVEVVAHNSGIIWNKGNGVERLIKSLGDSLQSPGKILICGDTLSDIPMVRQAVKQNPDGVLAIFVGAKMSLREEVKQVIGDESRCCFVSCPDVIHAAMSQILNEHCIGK

Ascaris suum [3] = assay: Inhibition of Ascaris suum T6PP using T6P as substrate assessed as fraction of enzyme unbound with compound by measuring ratio of initial velocities of T6P substrate hydrolysis in presence and absence of compound at 1 mM after 5 mins by BioMol green dye based HTS assay
Procedure, shortened: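 T6P is at half saturation ([T6P] = Km), with and without 1 mM inhibitor, at 25 °C. Released phosphate is detected with dye (30 min incubation) by A625. The reported value is V_I/V, the initial-velocity ratio.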

Shigella boydii [4] = assay: Inhibition of Shigella boydii T6PP using T6P as substrate assessed as fraction of enzyme unbound with compound by measuring ratio of initial velocities of T6P substrate hydrolysis in presence and absence of compound at 1 mM after 5 mins by BioMol green dye based HTS assay; procedure, shortened: as §1
Trehalose-phosphatase = molecular target: T2, Trehalose-phosphatase (Brugia malayi, UniProt A8NS89); assay: Competitive inhibition of Brugia malayi T6PP using T6P as substrate by Lineweaver-Burk plot analysis
T2 sequence (A8NS89 whole entry): T1 sequence (whole entry)
Procedure, shortened: (§2)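 Continuous phosphate-release assay (EnzChek, MESG/purine nucleoside phosphorylase) at 25 °C. Initial velocities of T6P hydrolysis by T6PP were taken at varied T6P with inhibitor at 0, Ki and 2×Ki. Km and Vmax come from double-reciprocal plots.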

[5] = Inhibition of Salmonella typhimurium T6PP using T6P as substrate by Lineweaver-Burk plot analysis; design: species or system Salmonella enterica subsp. enterica serovar Typhimurium; procedure, shortened: as §2
[6] = Inhibition of Shigella boydii T6PP using T6P as substrate by Lineweaver-Burk plot analysis; procedure, shortened: as §2
[7] = Inhibition of Ascaris suum T6PP using T6P as substrate by Lineweaver-Burk plot analysis
Ascaris suum [8] = assay: Inhibition of Ascaris suum T6PP assessed as Km for substrate using T6P as substrate by Lineweaver-Burk plot analysis; procedure, shortened: as §2
Ascaris suum [9] = assay: Inhibition of Ascaris suum T6PP assessed as Vmax for substrate using T6P as substrate by Lineweaver-Burk plot analysis; procedure, shortened: as §2
Shigella boydii [10] = assay: Inhibition of Shigella boydii T6PP assessed as Vmax for substrate using T6P as substrate by Lineweaver-Burk plot analysis; procedure, shortened: as §2
Shigella boydii [11] = assay: Inhibition of Shigella boydii T6PP assessed as Km for substrate using T6P as substrate by Lineweaver-Burk plot analysis; procedure, shortened: as §2
[12] = system: Salmonella enterica subsp. enterica serovar Typhimurium; assay: Inhibition of Salmonella typhimurium T6PP assessed as Vmax for substrate using T6P as substrate by Lineweaver-Burk plot analysis; procedure, shortened: as §2
[13] = system: Salmonella enterica subsp. enterica serovar Typhimurium; assay: Inhibition of Salmonella typhimurium T6PP assessed as Km for substrate using T6P as substrate by Lineweaver-Burk plot analysis; procedure, shortened: as §2

Compound	Ratio [1]	Ratio [2]	Ratio (Ascaris suum [3])	Ratio (Shigella boydii [4])	further results
O=Cc1ccccc1O[C@@H]1O[C@H](COS(=O)(=O)O)[C@@H](O)[C@H](O)[C@H]1O	0.85	0.79	0.99	0.96	
OC[C@H]1O[C@H](O[C@H]2O[C@H](CO)[C@@H](O)[C@H](O)[C@H]2O)[C@H](O)[C@@H](O)[C@@H]1O [TREHALOSE]	0.88	0.98	0.97	1.01	Ki (Trehalose-phosphatase): > 10000 µM
O=S(=O)(O)OC[C@H]1O[C@@H](Oc2cccc(CO)c2)[C@H](O)[C@@H](O)[C@@H]1O	0.77	0.69	0.63	0.46	
O=S(=O)(O)OC[C@H]1O[C@H](O[C@H]2O[C@H](CO)[C@@H](O)[C@H](O)[C@H]2O)[C@H](O)[C@@H](O)[C@@H]1O	0.01	0.13	0.21	0.22	Ki (Trehalose-phosphatase): 80 µM; Ki [5]: 180 µM; Ki [6]: 330 µM; Ki [7]: 50 µM
CO[C@H]1O[C@H](COS(=O)(=O)O)[C@@H](O)[C@H](OCc2ccccc2)[C@H]1O	0.99	0.67	1.04	0.84	
NS(=O)(=O)OCc1cccc(N[C@@H]2O[C@H](CO)[C@@H](O)[C@H](O)[C@H]2O)c1	1	1.05	0.96	0.85	
O=[N+]([O-])c1ccc(O[C@@H]2O[C@H](COS(=O)(=O)O)[C@@H](O)[C@H](O)[C@H]2O)cc1	0.68	0.64	0.83	0.77	
OC[C@H]1O[C@@H](n2cc(-c3ccccc3)nn2)[C@H](O)[C@@H](O)[C@@H]1O	0.9	0.85	0.96	1	
OC[C@H]1O[C@@H](Oc2ccccc2)[C@H](O)[C@@H](O)[C@@H]1O	0.87	1.12	1	0.9	
O=Cc1ccc(O[C@@H]2O[C@H](COS(=O)(=O)O)[C@@H](O)[C@H](O)[C@H]2O)cc1	0.87	1	0.81	1.06	
O=S(=O)(O)OC[C@H]1O[C@H](O)[C@H](O)[C@@H](O)[C@@H]1O	0.84	0.93	0.94	0.75	
CO[C@H]1O[C@H](COS(=O)(=O)O)[C@@H](O)[C@H](O)[C@H]1O	1.04	0.8	1.07	1	
Nc1ccc(O[C@@H]2O[C@H](COS(=O)(=O)O)[C@@H](O)[C@H](O)[C@H]2O)cc1	0.94	0.63	0.74	1.03	
COc1cc(C=O)cc(OC)c1O[C@@H]1O[C@H](COS(=O)(=O)O)[C@@H](O)[C@H](O)[C@H]1O	0.96	0.55	0.94	1	
CCCCCCCCO[C@@H]1O[C@H](COS(=O)(=O)O)[C@@H](O)[C@H](O)[C@H]1O	0.54	0.72	0.9	0.79	
OC[C@H]1O[C@@H](Nc2ccccc2)[C@H](O)[C@@H](O)[C@@H]1O	0.77	1	0.97	0.92	
O=S(=O)(O)OC[C@H]1O[C@@H](Oc2ccc(-c3ccccc3)cc2)[C@H](O)[C@@H](O)[C@@H]1O	0.85	0.58	0.9	0.84	Km (Ascaris suum [8]): 290 µM; Vmax (Ascaris suum [9]): 0.436 µM/s; Ki [7]: 1800 µM

Compound	Ratio [1]	Ratio [2]	Ratio (Ascaris suum [3])	Ratio (Shigella boydii [4])	further results
CCCCCCc1ccc(O[C@@H]2O[C@H](COS(=O)(=O)O)[C@@H](O)[C@H](O)[C@H]2O)cc1					Ki (Trehalose-phosphatase): 200 µM; Ki [5]: > 400 µM; Vmax (Shigella boydii [10]): 0.534 µM/s; Ki [6]: 140 µM; Km (Shigella boydii [11]): 231 µM; Ki [7]: 200 µM
CO[C@H]1O[C@H](COS(=O)(=O)O)[C@@H](O)[C@H](O)[C@H]1OCc1ccccc1	0.95	0.53	0.96	1	
O=S(=O)(O)OC[C@H]1O[C@@H](n2cc(-c3ccccc3)nn2)[C@H](O)[C@@H](O)[C@@H]1O	0.97	0.98	0.76	0.9	
O=Cc1cccc(O[C@@H]2O[C@H](COS(=O)(=O)O)[C@@H](O)[C@H](O)[C@H]2O)c1	0.95	1.05	0.78	0.81	
OC[C@H]1O[C@H](Oc2ccccc2)[C@H](O)[C@@H](O)[C@@H]1O	1	0.96	0.97	0.86	
OC[C@H]1O[C@@H](NC(=S)Nc2ccccc2)[C@H](O)[C@@H](O)[C@@H]1O	1.09	0.99	0.81	0.92	
O=S(=O)(O)OC[C@H]1O[C@H](OCc2ccccc2)[C@H](O)[C@@H](O)[C@@H]1O	0.47	0.07	0.86	0.74	Ki (Trehalose-phosphatase): 160 µM
CC(=O)Nc1ccc(O[C@@H]2O[C@H](COS(=O)(=O)O)[C@@H](O)[C@H](O)[C@H]2O)cc1	0.85	0.87	0.9	0.88	
O=S(=O)(O)OC[C@H]1O[C@@H](Oc2ccc(F)c(F)c2)[C@H](O)[C@@H](O)[C@@H]1O	0.89	0.74	0.88	0.92	
CO[C@H]1O[C@H](COS(=O)(=O)O)[C@@H](OCc2ccccc2)[C@H](O)[C@H]1O	0.97	0.68	0.99	0.95	
O=S(=O)(O)OCc1cccc(O[C@@H]2O[C@H](CO)[C@@H](O)[C@H](O)[C@H]2O)c1	0.85	0.59	0.98	0.8	
O=S(=O)(O)OC[C@H]1O[C@@H](Oc2cccc3ccccc23)[C@H](O)[C@@H](O)[C@@H]1O	0.8	0.85	0.91	0.85	
CCCCCCCCc1ccc(O[C@@H]2O[C@H](COS(=O)(=O)O)[C@@H](O)[C@H](O)[C@H]2O)cc1	0.01	0.07	0.02	0.04	Ki (Trehalose-phosphatase): 60 to 61 µM; Ki [5]: 120 µM; Km (Ascaris suum [8]): 336 µM; Vmax (Shigella boydii [10]): 0.495 µM/s; Vmax [12]: 0.183 µM/s; Ki [6]: 13 µM; Km [13]: 428 µM; Km (Shigella boydii [11]): 222 µM; Vmax (Ascaris suum [9]): 0.343 µM/s; Ki [7]: 180 µM
O=S(=O)(O)OC[C@H]1O[C@@H](Oc2ccccc2CO)[C@H](O)[C@@H](O)[C@@H]1O	0.73	0.89	0.9	0.85	
O=S(=O)(O)OC[C@H]1O[C@@H](Oc2ccc(CO)cc2)[C@H](O)[C@@H](O)[C@@H]1O	0.79	0.68	0.76	0.67	
CCCCCCc1ccc(O[C@H]2O[C@H](COS(=O)(=O)O)[C@@H](O)[C@H](O)[C@H]2O)cc1					Ki (Trehalose-phosphatase): 80 to 82 µM; Ki [5]: 280 µM; Km (Ascaris suum [8]): 353 µM; Vmax (Shigella boydii [10]): 0.541 µM/s; Vmax [12]: 0.495 µM/s; Ki [6]: 78 µM; Km [13]: 394 µM; Km (Shigella boydii [11]): 239 µM; Vmax (Ascaris suum [9]): 0.631 µM/s; Ki [7]: 350 µM
